Source: ChEMBL document CHEMBL5058577, “EUbOPEN Chemogenomics Library 2 (Multiplex)” (2022)

Tested on: HEK-293T
Assay: Multiplex assay against HEK293T
Assay type: toxicity, cell-based
Conditions: human
Method in brief: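 Live cells were stained at seeding with Hoechst33342, BioTracker Green Microtubule Cytoskeleton Dye, MitoTracker Red and Annexin V Alexa Fluor 680, then imaged on a CQ1 microscope at 37°C and 5% CO2 after compound addition. CellPathfinder machine-learning gating split cells into Hoechst high-intensity objects or normal cells. Normal cells were split into healthy, pyknosed or fragmented nuclei, and pyknosed cells into mitotic or apoptotic. Tubulin, mitochondrial-mass and membrane-permeability phenotypes are per cents of healthy-nucleus cells.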

[1] = 12 h, 1 µM, compound concentration 1 uM, replicate 1
[2] = 12 h, 1 µM, compound concentration 1 uM, replicate 2
[3] = 12 h, 10 µM, compound concentration 10 uM, replicate 1
[4] = 12 h, 10 µM, compound concentration 10 uM, replicate 2
[5] = 24 h, 1 µM, compound concentration 1 uM, replicate 1
[6] = 24 h, 1 µM, compound concentration 1 uM, replicate 2
[7] = 24 h, 10 µM, compound concentration 10 uM, replicate 1
[8] = 24 h, 10 µM, compound concentration 10 uM, replicate 2
[9] = 48 h, 1 µM, compound concentration 1 uM, replicate 1
[10] = 48 h, 1 µM, compound concentration 1 uM, replicate 2
[11] = 48 h, 10 µM, compound concentration 10 uM, replicate 1
[12] = 48 h, 10 µM, compound concentration 10 uM, replicate 2

N#Cc1cc(F)cc(-c2nc(-c3ccc(F)cn3)no2)c1
Population Apoptotic (%) [1]: 38% | Population Fragmented Nuclei (%) [1]: 10% | Population Healthy Nuclei (%) [1]: 76% | Population Hoechst High Intensity Objects (%) [1]: 5% | Population Membrane Permeable-Phenotype (%) [1]: 0% | Population Mitochondria Different-Phenotype (%) [1]: 41% | Population Mitotic Cells (%) [1]: 61% | Population Normal (%) [1]: 95% | Population Pyknosed Nuclei (%) [1]: 12% | Population Tubulin-Different-Phenotype (%) [1]: 25% | Total Cell Count [1]: 280 | Population Apoptotic (%) [2]: 64% | Population Fragmented Nuclei (%) [2]: 6% | Population Healthy Nuclei (%) [2]: 77% | Population Hoechst High Intensity Objects (%) [2]: 8% | Population Mitochondria Different-Phenotype (%) [2]: 55% | Population Mitotic Cells (%) [2]: 36% | Population Normal (%) [2]: 91% | Population Pyknosed Nuclei (%) [2]: 15% | Population Tubulin-Different-Phenotype (%) [2]: 22% | Total Cell Count [2]: 342 | Population Apoptotic (%) [3]: 45% | Population Fragmented Nuclei (%) [3]: 10% | Population Healthy Nuclei (%) [3]: 73% | Population Hoechst High Intensity Objects (%) [3]: 4% | Population Membrane Permeable-Phenotype (%) [3]: 0% | Population Mitochondria Different-Phenotype (%) [3]: 51% | Population Mitotic Cells (%) [3]: 55% | Population Normal (%) [3]: 95% | Population Pyknosed Nuclei (%) [3]: 16% | Population Tubulin-Different-Phenotype (%) [3]: 29% | Total Cell Count [3]: 383 | Population Fragmented Nuclei (%) [4]: 8% | Population Healthy Nuclei (%) [4]: 77% | Population Hoechst High Intensity Objects (%) [4]: 10% | Population Mitochondria Different-Phenotype (%) [4]: 61% | Population Mitotic Cells (%) [4]: 54% | Population Normal (%) [4]: 89% | Population Pyknosed Nuclei (%) [4]: 13% | Population Tubulin-Different-Phenotype (%) [4]: 22% | Total Cell Count [4]: 269 | Population Apoptotic (%) [5]: 43% | Population Fragmented Nuclei (%) [5]: 9% | Population Healthy Nuclei (%) [5]: 77% | Population Hoechst High Intensity Objects (%) [5]: 6% | Population Membrane Permeable-Phenotype (%) [5]: 0% | Population Mitochondria Different-Phenotype (%) [5]: 19% | Population Mitotic Cells (%) [5]: 56% | Population Normal (%) [5]: 93% | Population Pyknosed Nuclei (%) [5]: 12% | Population Tubulin-Different-Phenotype (%) [5]: 12% | Total Cell Count [5]: 353 | Population Apoptotic (%) [6]: 48% | Population Fragmented Nuclei (%) [6]: 7% | Population Healthy Nuclei (%) [6]: 82% | Population Hoechst High Intensity Objects (%) [6]: 7% | Population Mitochondria Different-Phenotype (%) [6]: 36% | Population Mitotic Cells (%) [6]: 51% | Population Normal (%) [6]: 92% | Population Pyknosed Nuclei (%) [6]: 9% | Population Tubulin-Different-Phenotype (%) [6]: 15% | Total Cell Count [6]: 463 | Population Apoptotic (%) [7]: 41% | Population Fragmented Nuclei (%) [7]: 10% | Population Healthy Nuclei (%) [7]: 74% | Population Hoechst High Intensity Objects (%) [7]: 4% | Population Membrane Permeable-Phenotype (%) [7]: 0% | Population Mitochondria Different-Phenotype (%) [7]: 34% | Population Mitotic Cells (%) [7]: 58% | Population Normal (%) [7]: 95% | Population Pyknosed Nuclei (%) [7]: 14% | Population Tubulin-Different-Phenotype (%) [7]: 18% | Total Cell Count [7]: 479 | Population Apoptotic (%) [8]: 39% | Population Healthy Nuclei (%) [8]: 79% | Population Hoechst High Intensity Objects (%) [8]: 8% | Population Mitochondria Different-Phenotype (%) [8]: 40% | Population Mitotic Cells (%) [8]: 60% | Population Normal (%) [8]: 91% | Population Pyknosed Nuclei (%) [8]: 9% | Population Tubulin-Different-Phenotype (%) [8]: 12% | Total Cell Count [8]: 363 | Population Apoptotic (%) [9]: 35% | Population Fragmented Nuclei (%) [9]: 15% | Population Healthy Nuclei (%) [9]: 77% | Population Hoechst High Intensity Objects (%) [9]: 1% | Population Membrane Permeable-Phenotype (%) [9]: 1% | Population Mitochondria Different-Phenotype (%) [9]: 16% | Population Mitotic Cells (%) [9]: 64% | Population Normal (%) [9]: 98% | Population Pyknosed Nuclei (%) [9]: 6% | Population Tubulin-Different-Phenotype (%) [9]: 11% | Total Cell Count [9]: 585 | Population Apoptotic (%) [10]: 27% | Population Fragmented Nuclei (%) [10]: 11% | Population Healthy Nuclei (%) [10]: 81% | Population Hoechst High Intensity Objects (%) [10]: 0% | Population Mitochondria Different-Phenotype (%) [10]: 18% | Population Mitotic Cells (%) [10]: 72% | Population Normal (%) [10]: 99% | Population Tubulin-Different-Phenotype (%) [10]: 10% | Total Cell Count [10]: 715 | Population Apoptotic (%) [11]: 39% | Population Fragmented Nuclei (%) [11]: 16% | Population Healthy Nuclei (%) [11]: 75% | Population Hoechst High Intensity Objects (%) [11]: 1% | Population Membrane Permeable-Phenotype (%) [11]: 1% | Population Mitochondria Different-Phenotype (%) [11]: 18% | Population Mitotic Cells (%) [11]: 60% | Population Normal (%) [11]: 98% | Population Pyknosed Nuclei (%) [11]: 8% | Population Tubulin-Different-Phenotype (%) [11]: 9% | Total Cell Count [11]: 643 | Population Apoptotic (%) [12]: 48% | Population Healthy Nuclei (%) [12]: 77% | Population Hoechst High Intensity Objects (%) [12]: 4% | Population Mitochondria Different-Phenotype (%) [12]: 22% | Population Mitotic Cells (%) [12]: 51% | Population Normal (%) [12]: 95% | Population Pyknosed Nuclei (%) [12]: 5% | Population Tubulin-Different-Phenotype (%) [12]: 11% | Total Cell Count [12]: 501
